Here are results for 3 compounds from ChEMBL document CHEMBL5653631, “A Potent and Selective ULK1 Inhibitor Suppresses Autophagy and Sensitizes Cancer Cells to Nutrient Stress” (iScience, 2018).

In experiment [1] the target is T1, Calcium/calmodulin-dependent protein kinase type IV (Homo sapiens) (UniProt Q16566).
T1 sequence (whole entry): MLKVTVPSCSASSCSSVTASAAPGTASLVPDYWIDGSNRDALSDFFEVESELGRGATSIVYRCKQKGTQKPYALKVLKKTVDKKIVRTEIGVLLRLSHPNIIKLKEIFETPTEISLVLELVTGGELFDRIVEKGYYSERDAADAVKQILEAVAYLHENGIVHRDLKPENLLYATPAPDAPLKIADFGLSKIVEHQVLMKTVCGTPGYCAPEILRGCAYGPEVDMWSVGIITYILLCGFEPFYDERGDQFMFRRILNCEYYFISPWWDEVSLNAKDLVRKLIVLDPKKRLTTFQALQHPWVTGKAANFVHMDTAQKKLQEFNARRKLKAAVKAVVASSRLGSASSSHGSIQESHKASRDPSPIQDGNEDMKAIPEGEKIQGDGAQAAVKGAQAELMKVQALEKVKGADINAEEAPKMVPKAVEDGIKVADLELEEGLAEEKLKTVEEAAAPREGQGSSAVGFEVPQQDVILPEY
The experiment in a line: Inhibition of human recombinant CaMK4 at 15 nM in presence of ATP by radiometric assay relative to control.

Experiment [2] addresses MAP kinase-activated protein kinase 3 (Homo sapiens) (UniProt Q16644). The experiment in a line: Inhibition of human recombinant MAPKAPK3 at 15 nM in presence of ATP by radiometric assay relative to control.
Experiment [3] deals with Serine/threonine-protein kinase ATR (Homo sapiens) (UniProt Q13535). The experiment in a line: Inhibition of human recombinant ATR at 15 nM related to control ULK1. In short, it runs like this: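 Panel of 327 recombinant human kinases, each assayed in vitro by radiometric activity assay in duplicate at a single inhibitor concentration per compound, chosen with reference to its ULK1 inhibition. Activity remaining was expressed as percent of vehicle control, and percent inhibition was calculated as 100 minus percent activity remaining.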

The target in experiment [4] is T2, Tyrosine-protein kinase ITK/TSK (Homo sapiens) (UniProt Q08881).
T2 sequence (whole entry): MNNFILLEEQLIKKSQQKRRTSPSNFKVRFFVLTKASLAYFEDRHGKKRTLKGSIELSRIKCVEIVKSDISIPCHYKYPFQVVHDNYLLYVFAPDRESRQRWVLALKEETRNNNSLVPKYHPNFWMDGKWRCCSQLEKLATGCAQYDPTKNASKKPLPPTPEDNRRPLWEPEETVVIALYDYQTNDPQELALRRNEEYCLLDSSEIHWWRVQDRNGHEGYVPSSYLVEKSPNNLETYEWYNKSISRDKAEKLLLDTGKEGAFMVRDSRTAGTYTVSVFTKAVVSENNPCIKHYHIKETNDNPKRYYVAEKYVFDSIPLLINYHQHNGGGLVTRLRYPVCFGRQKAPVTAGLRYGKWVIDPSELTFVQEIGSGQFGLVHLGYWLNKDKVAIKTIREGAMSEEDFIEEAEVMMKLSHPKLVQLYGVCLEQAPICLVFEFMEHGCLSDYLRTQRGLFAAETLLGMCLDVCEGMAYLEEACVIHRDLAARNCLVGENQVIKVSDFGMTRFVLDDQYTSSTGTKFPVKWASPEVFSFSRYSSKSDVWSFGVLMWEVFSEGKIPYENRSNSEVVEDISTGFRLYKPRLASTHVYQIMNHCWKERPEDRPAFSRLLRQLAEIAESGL
The experiment in a line: Inhibition of human recombinant ITK at 40 nM in presence of ATP by radiometric assay relative to control.

Experiment [5] deals with T3, Tyrosine-protein kinase ZAP-70 (Homo sapiens) (UniProt P43403).
T3 sequence (whole entry): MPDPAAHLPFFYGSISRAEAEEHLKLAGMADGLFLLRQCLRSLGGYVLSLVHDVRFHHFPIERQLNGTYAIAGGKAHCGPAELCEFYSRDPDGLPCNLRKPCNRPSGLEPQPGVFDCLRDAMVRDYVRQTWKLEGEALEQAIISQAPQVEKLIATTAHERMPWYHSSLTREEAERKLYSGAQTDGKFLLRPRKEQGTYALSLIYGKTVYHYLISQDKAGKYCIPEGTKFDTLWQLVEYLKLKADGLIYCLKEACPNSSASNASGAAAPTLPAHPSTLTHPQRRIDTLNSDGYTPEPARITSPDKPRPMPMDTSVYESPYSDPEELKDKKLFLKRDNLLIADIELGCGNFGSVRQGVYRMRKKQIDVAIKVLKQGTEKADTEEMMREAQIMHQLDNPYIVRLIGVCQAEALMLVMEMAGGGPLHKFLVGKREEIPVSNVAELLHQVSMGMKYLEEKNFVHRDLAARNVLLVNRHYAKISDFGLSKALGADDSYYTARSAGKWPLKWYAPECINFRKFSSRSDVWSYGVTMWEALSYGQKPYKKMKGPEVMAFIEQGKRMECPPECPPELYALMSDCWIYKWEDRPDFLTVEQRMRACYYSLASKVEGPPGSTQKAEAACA
The experiment in a line: Inhibition of human recombinant ZAP70 at 40 nM in presence of ATP by radiometric assay relative to control.

Experiment [6] has as its target Receptor-type tyrosine-protein kinase FLT3 (Homo sapiens) (UniProt P36888). Nature of the experiment: Inhibition of human recombinant FLT3 at 40 nM related to control ULK1.
For experiment [7], the target named is G protein-coupled receptor kinase 5 (Homo sapiens) (UniProt P34947). The experiment in a line: Inhibition of human recombinant GPRK5 at 40 nM related to control ULK1.
The target in experiment [8] is DNA-PK/Ku70/Ku85 (Homo sapiens) (UniProt P78527+P12956+P13010). Nature of the experiment: Inhibition of human recombinant DNAPK at 500 nM in presence of ATP by radiometric assay relative to control. The class given is protein-complex assay.

Sequence of Serine/threonine-protein kinase ATR (Homo sapiens) (Q13535 whole entry, looked up): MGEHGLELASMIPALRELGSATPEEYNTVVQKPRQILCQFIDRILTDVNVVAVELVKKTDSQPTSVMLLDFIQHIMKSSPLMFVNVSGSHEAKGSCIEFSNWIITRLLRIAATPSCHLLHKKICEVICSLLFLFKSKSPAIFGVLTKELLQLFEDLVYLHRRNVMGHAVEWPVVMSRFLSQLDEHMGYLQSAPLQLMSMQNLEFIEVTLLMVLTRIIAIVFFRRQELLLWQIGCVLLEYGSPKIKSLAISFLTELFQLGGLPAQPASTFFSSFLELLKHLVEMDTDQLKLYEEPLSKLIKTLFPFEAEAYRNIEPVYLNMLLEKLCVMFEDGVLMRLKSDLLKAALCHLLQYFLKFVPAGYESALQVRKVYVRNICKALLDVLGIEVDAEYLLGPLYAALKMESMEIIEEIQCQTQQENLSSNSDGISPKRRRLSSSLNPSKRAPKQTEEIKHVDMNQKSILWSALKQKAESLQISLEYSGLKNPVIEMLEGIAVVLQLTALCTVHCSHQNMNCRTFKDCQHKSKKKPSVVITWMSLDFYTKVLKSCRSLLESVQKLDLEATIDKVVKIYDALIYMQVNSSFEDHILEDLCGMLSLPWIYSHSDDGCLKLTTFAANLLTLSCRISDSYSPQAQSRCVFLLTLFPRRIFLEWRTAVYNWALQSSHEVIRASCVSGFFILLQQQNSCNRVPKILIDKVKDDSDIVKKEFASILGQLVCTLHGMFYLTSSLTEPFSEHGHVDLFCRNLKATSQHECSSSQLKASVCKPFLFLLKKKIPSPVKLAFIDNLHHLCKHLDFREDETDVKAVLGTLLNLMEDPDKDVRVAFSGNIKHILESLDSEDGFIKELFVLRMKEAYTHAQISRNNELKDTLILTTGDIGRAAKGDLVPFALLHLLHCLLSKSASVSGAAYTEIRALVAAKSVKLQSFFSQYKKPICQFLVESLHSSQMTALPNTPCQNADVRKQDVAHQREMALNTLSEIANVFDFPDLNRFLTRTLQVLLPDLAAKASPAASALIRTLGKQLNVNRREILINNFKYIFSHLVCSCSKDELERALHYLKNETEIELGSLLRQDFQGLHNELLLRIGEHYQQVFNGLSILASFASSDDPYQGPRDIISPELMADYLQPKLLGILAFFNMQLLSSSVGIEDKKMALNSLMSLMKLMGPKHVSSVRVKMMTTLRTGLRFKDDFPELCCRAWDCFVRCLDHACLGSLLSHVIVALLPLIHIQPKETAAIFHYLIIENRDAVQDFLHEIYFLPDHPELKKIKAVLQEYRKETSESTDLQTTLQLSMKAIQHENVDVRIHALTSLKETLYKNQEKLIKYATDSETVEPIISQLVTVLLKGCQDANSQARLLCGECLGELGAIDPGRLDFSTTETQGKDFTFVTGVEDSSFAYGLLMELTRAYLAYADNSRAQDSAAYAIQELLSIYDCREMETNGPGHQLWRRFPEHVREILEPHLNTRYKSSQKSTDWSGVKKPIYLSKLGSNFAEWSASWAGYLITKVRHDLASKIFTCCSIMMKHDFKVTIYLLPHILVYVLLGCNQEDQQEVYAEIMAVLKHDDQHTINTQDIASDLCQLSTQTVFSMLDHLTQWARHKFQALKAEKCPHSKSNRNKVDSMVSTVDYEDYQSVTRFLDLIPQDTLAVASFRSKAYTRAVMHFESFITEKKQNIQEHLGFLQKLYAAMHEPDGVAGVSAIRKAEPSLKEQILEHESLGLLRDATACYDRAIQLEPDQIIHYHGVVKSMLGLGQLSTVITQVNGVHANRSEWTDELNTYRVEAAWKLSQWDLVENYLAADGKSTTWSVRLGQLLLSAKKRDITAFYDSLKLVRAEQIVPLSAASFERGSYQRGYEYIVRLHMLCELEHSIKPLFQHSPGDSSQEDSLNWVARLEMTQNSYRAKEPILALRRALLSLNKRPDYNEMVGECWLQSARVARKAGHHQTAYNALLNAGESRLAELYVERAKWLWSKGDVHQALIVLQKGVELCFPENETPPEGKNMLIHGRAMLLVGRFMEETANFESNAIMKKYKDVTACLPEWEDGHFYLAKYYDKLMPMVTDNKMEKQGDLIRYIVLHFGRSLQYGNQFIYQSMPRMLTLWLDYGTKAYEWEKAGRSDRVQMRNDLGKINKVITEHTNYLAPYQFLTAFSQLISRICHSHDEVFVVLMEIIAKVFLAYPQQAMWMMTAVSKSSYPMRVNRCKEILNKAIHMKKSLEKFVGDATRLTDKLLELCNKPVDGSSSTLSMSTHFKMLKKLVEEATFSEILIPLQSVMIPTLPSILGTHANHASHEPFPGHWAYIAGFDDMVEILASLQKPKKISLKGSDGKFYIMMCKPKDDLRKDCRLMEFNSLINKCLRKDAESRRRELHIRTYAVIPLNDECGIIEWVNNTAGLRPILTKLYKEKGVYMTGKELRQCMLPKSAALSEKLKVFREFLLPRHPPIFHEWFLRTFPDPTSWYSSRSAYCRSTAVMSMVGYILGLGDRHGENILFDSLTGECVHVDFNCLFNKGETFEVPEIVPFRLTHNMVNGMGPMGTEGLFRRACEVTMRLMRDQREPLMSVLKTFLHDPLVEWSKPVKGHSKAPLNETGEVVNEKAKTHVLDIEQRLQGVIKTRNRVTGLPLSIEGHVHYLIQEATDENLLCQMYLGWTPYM
Sequence of Receptor-type tyrosine-protein kinase FLT3 (Homo sapiens) (P36888 whole entry): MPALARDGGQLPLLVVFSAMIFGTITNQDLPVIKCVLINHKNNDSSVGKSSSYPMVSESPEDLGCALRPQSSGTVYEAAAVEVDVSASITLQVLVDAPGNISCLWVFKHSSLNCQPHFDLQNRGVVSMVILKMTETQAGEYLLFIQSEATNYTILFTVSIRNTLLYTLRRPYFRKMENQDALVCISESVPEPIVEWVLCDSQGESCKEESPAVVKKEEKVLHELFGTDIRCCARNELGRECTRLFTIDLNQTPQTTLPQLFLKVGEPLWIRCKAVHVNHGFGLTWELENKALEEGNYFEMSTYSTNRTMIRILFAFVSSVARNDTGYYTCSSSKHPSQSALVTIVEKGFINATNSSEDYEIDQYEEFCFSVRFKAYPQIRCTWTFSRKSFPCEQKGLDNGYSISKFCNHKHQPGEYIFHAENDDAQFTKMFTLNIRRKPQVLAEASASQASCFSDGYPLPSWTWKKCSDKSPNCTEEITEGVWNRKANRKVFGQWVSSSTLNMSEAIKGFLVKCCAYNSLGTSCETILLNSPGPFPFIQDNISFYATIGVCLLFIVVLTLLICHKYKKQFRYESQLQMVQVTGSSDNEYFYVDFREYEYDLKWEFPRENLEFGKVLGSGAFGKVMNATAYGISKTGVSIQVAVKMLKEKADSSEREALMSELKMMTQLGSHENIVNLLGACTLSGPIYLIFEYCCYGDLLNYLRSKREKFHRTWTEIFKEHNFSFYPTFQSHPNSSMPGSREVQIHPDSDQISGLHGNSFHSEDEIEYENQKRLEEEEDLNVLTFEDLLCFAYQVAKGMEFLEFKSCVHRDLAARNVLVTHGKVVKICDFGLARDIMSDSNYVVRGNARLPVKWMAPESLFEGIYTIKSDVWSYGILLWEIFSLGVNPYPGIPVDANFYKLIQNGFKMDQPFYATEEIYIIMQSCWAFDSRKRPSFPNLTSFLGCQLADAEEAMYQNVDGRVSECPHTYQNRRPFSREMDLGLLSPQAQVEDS
Sequence of G protein-coupled receptor kinase 5 (Homo sapiens) (P34947 whole entry, looked up): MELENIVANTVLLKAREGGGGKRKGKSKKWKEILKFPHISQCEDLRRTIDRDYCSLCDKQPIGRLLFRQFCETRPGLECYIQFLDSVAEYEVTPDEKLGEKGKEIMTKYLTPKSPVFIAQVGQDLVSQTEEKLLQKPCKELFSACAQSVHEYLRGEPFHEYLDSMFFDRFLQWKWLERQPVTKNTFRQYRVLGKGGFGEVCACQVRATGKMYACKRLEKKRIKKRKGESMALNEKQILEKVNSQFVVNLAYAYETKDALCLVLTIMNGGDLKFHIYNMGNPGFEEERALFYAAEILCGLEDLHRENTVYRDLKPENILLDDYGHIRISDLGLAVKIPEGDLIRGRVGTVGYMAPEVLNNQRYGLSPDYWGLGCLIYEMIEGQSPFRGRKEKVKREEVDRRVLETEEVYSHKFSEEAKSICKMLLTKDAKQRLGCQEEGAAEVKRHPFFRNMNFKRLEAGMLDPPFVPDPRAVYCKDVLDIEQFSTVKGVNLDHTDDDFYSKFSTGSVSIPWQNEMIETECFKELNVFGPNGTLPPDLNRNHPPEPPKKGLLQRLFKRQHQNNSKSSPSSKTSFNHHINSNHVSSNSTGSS
Sequence of MAP kinase-activated protein kinase 3 (Homo sapiens) (Q16644 whole entry, looked up): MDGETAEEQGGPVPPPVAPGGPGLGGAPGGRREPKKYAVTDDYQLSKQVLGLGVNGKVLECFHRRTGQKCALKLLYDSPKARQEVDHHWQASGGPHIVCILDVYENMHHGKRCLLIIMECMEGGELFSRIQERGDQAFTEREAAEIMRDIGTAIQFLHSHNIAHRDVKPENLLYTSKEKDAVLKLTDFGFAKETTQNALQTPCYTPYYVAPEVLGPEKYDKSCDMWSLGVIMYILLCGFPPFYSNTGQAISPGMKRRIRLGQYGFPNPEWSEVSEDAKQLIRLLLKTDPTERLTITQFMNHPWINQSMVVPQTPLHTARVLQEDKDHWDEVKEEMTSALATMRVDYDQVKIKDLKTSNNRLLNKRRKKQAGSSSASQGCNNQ

A word on the inhibition: it is the share of the control response that was lost under treatment. Take `CC(C)[C@H](NC(=O)c1cc(-c2cnn3cc(-c4ccc(OCCN5CCCCC5)cc4)cnc23)cs1)C(F)(F)F`: the inhibition in experiment [1] and in experiment [2] was 0% throughout. Also, the fold change (FC) in experiment [3] worked out at 0.05.

Consider `O=C(N[C@@H](C1CC1)C(F)(F)F)c1cc(-c2cnn3cc(-c4ccc(F)cc4)cnc23)cs1`, for which the inhibition in experiment [4] and in experiment [5] was 0% in each case. Also, the values for the fold change (FC) in experiment [6] and in experiment [7] were 0.26 and 0.01, respectively.

As for `CNC(=O)c1ccccc1Oc1nc(Nc2cc(OC)c(OC)c(OC)c2)ncc1Br`, the inhibition in experiment [8] was found to be 12%.
